From ChEMBL document CHEMBL5705906 (Nat Commun, 2017)
The source made the active and inactive calls. The calls are words filed in the database; no cut-off is given here.

Experiments:
[1] = test system: Epidermal growth factor receptor (Homo sapiens), P00533 [UNDEFINED MUTATION]; settings: PC-9, dose 10-1000 nM
[2] = test system: Epidermal growth factor receptor (Homo sapiens), P00533 [UNDEFINED MUTATION]; settings: PC-9, dose 10-1000 nM; remark: listed apart in the source
[3] = test system: Epidermal growth factor receptor (Homo sapiens), P00533 [UNDEFINED MUTATION]; settings: PC-9, dose 10-1000 nM; remark: listed apart in the source
[4] = test system: Epidermal growth factor receptor (Homo sapiens), P00533 [UNDEFINED MUTATION]; settings: PC-9, dose 10-1000 nM; remark: listed apart in the source
[5] = test system: BaF3; test: Inhibition of EGFR-C797S/T790M/L858R mutant in mouse BaF3 cells assessed as inhibition of S6 phosphorylation at 10 to 1000 nM incubated for 6 hrs by Western blotting analysis; format: cell-based; settings: dose 10-1000 nM
Procedure, shortened: (§1)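 Ba/F3 cells expressing EGFR-L858R-series mutants treated with inhibitors for 6 h. SDS lysates quantified by BCA, run on SDS-PAGE and blotted to PVDF. Probed for phospho-EGFR (Tyr1068), total EGFR and downstream phospho-proteins.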

[6] = test system: BaF3; test: Inhibition of EGFR-C797S/T790M/L858R mutant expressed in mouse BaF3 cells assessed as inhibition of ERK phosphorylation at 10 to 1000 nM incubated for 6 hrs by Western blotting analysis; format: cell-based; settings: dose 10-1000 nM
Procedure, shortened: as §1

[7] = test system: BaF3; test: Inhibition of EGFR-C797S/T790M/L858R mutant in mouse BaF3 cells assessed as inhibition of EGFR phosphorylation at 10 to 1000 nM incubated for 6 hrs by Western blotting analysis; format: cell-based; settings: dose 10-1000 nM
Procedure, shortened: as §1

[8] = test system: BaF3; test: Inhibition of EGFR-C797S/T790M/L858R mutant expressed in mouse BaF3 cells assessed as inhibition of Akt phosphorylation at 10 to 1000 nM incubated for 6 hrs by Western blotting analysis; format: cell-based; settings: dose 10-1000 nM
Procedure, shortened: as §1

Sequence of Epidermal growth factor receptor (Homo sapiens), P00533 [UNDEFINED MUTATION] (P00533 whole entry, looked up, stated change not applied): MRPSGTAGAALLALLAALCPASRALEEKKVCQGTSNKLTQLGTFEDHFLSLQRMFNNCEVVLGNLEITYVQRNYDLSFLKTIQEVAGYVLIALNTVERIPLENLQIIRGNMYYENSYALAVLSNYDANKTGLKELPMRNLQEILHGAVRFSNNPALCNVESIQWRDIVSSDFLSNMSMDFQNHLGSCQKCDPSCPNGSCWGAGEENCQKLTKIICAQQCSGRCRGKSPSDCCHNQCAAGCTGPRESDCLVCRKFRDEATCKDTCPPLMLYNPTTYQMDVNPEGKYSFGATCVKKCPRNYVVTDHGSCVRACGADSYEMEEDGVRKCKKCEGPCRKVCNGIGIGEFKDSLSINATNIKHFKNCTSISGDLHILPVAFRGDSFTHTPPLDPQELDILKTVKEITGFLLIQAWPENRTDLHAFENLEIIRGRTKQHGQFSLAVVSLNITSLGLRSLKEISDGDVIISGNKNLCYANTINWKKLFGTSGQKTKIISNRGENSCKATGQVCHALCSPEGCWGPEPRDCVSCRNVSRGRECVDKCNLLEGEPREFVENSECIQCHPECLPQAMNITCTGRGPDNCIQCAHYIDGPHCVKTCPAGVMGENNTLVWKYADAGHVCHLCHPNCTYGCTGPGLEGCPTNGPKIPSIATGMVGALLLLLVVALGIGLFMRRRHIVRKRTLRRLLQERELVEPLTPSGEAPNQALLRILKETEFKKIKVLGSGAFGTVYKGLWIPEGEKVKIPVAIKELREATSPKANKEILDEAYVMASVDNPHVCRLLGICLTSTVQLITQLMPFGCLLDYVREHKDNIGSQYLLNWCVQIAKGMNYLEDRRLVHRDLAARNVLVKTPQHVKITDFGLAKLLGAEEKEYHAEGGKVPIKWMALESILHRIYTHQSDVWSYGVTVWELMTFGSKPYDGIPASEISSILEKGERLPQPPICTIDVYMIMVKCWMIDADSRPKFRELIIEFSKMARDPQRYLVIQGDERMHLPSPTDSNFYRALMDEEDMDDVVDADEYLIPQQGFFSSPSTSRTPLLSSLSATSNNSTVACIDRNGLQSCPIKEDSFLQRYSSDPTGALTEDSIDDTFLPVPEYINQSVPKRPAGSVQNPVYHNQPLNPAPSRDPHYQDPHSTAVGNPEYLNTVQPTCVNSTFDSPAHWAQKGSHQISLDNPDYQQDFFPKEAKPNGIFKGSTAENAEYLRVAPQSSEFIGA

inhibition [1] | inhibition [2] | inhibition [3] | inhibition [4] | SMILES | inhibition [5] | inhibition [6] | inhibition [7] | inhibition [8]
Active | Active | Active | Active | COc1cc(N2CCC(N)CC2)ccc1Nc1ncc(Cl)c(-c2c[nH]c3ccccc23)n1 |  |  |  | 
 |  |  |  | COc1cc(N2CCC(N3CCN(C)CC3)CC2)ccc1Nc1ncc(Cl)c(Nc2ccccc2S(=O)(=O)C(C)C)n1 | inactive | inactive | inactive | inactive
